Laboratory results: ChEMBL document CHEMBL4350993, “Dipropargyl substituted diphenylpyrimidines as dual inhibitors of monoamine oxidase and acetylcholinesterase” (Eur J Med Chem, 2019)
Calls of active or inactive are those of the source. The rule behind the calls is not given here.

Tests used:
[1] = biological target: Acetylcholinesterase (Electrophorus electricus, UniProt O42275); assay: Inhibition of electric eel AChE assessed as reduction in production of H202 using acetylcholine as substrate incubated for 15 mins followed by substrate addition by horse radish peroxidase/Amplex red reagent based fluorescence assay
Acetylcholinesterase, sequence (O42275 whole entry): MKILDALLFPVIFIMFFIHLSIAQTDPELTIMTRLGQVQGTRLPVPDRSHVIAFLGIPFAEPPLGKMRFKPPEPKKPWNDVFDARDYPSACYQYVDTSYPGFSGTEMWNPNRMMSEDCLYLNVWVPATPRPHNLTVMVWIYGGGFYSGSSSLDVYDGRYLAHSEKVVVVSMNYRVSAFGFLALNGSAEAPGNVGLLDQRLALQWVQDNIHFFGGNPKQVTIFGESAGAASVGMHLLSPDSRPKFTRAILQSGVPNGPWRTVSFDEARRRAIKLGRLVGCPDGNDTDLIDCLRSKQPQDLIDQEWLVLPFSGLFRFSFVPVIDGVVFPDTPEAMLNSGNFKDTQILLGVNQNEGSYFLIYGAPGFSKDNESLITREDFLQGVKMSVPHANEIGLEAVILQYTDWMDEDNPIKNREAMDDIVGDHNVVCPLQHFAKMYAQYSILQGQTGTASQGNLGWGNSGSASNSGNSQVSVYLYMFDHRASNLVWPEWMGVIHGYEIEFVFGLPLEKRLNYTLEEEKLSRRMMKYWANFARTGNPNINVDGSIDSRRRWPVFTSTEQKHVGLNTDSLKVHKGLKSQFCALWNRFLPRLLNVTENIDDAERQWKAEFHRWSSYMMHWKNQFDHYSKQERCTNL

[2] = biological target: T1, Amine oxidase [flavin-containing] A (Homo sapiens, UniProt P21397); assay: (§1) Inhibition of human recombinant microsomal MAO-A expressed in baculovirus infected BTI-TN-5B1-4 cells assessed as reduction in production of H202 using p-tyramine as substrate incubated for 30 mins followed by substrate addition by horse radish peroxidase/Amplex red reagent based fluorescence assay; type: cell-based
T1 sequence (P21397 whole entry): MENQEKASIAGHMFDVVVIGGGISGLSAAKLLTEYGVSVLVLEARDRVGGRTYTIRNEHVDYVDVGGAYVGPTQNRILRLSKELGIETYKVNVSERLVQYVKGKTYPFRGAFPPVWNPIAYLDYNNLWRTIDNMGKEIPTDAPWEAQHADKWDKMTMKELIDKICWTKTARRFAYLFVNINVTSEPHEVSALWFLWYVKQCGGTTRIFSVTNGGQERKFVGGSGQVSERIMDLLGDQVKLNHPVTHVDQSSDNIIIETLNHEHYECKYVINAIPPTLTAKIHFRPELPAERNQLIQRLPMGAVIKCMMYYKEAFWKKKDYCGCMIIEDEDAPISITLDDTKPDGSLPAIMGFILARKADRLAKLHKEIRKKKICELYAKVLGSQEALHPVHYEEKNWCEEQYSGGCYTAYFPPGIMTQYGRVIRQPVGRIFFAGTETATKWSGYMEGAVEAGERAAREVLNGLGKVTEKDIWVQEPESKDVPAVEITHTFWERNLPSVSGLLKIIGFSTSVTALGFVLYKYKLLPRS

[3] = biological target: T2, Amine oxidase [flavin-containing] B (Homo sapiens, UniProt P27338); assay: Inhibition of human recombinant microsomal MAO-B expressed in baculovirus infected BTI-TN-5B1-4 cells assessed as reduction in production of H202 using p-tyramine as substrate incubated for 30 mins followed by substrate addition by horse radish peroxidase/Amplex red reagent based fluorescence assay; type: cell-based
T2 sequence (P27338 whole entry): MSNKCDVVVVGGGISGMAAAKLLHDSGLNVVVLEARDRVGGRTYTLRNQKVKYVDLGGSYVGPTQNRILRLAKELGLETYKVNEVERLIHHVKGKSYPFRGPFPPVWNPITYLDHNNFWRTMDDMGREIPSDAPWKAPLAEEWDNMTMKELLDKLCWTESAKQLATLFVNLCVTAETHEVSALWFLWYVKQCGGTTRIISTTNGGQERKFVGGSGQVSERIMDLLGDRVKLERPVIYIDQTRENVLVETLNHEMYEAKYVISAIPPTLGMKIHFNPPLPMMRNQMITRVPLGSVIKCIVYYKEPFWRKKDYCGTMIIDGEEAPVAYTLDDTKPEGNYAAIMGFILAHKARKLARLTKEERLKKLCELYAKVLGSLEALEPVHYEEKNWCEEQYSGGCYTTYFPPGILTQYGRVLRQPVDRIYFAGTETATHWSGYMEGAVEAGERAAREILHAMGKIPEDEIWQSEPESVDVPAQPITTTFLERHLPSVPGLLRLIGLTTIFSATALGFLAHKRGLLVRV

[4] = organism: Homo sapiens; assay: Selectivity index, ratio of IC50 for human recombinant microsomal MAO- A expressed in baculovirus infected BTI-TN-5B1- 4 cells using p-tyramine as substrate to IC50 for human recombinant microsomal MAO- B expressed in baculovirus infected BTI-TN-5B1- 4 cells using p-tyramine as substrate by horse radish peroxidase/Amplex red reagent based fluorescence assay
How it was run: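 Recombinant hMAO-A (1.1 µg) or hMAO-B (7.5 µg) preincubated with inhibitor over a concentration range for 30 min at 37 °C in 0.05 M sodium phosphate, pH 7.4. Reaction started with 1 mM p-tyramine, 200 µM Amplex Red and 1 U/mL HRP (final concentrations). H₂O₂ was read by fluorescence (ex 545/em 590 nm) after 30 min dark incubation. Background without enzyme was subtracted; vehicle served as control.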

[5] = biological target: T1, Amine oxidase [flavin-containing] A; assay: as §1, with “MAO- A” for “MAO-A”, “BTI-TN-5B1- 4” for “BTI-TN-5B1-4”, “H202 at 50 uM” for “H202”; conditions: 0.5 h
How it was run: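 Recombinant hMAO-A (1.1 µg protein) preincubated 30 min at 37 °C with test compound in 0.05 M sodium phosphate, pH 7.4. Reaction started with (final) 200 µM Amplex Red, 1 U/mL HRP and 1 mM p-tyramine. After 30 min in the dark, H2O2 read by fluorescence (ex 545/em 590 nm) at 37 °C. Background without enzyme subtracted; vehicle control.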

[6] = test system: SH-SY5Y; assay: Inhibition of ROS generation in human SH-SY5Y cells at 5 uM measured after 24 hrs by DCF-DA dye based fluorescence assay relative to control; type: functional
How it was run: (§2)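 SH-SY5Y cells, about 10,000/well, grown 24 h in DMEM/F-12 with 10% FBS, horse serum and 1% penicillin. Washed with PBS, then exposed to compound without FBS for 24 h (1, 5, 25 μM). Rinsed three times in PBS, loaded with H2DCF-DA (50 μM) for 30 min at 37 °C, rinsed again. Fluorescence read at ex 478 / em 518 nm.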

[7] = Octanol/water partition coefficient, logP of compound; type: physicochemical
[8] = biological target: Acetylcholinesterase (Electrophorus electricus) (UniProt O42275); assay: Reversible inhibition of electric eel AChE assessed as recovery of enzyme activity at 10 times IC50 using acetylcholine as substrate relative to control
Acetylcholinesterase (Electrophorus electricus), sequence (O42275 24-633 limits assumed): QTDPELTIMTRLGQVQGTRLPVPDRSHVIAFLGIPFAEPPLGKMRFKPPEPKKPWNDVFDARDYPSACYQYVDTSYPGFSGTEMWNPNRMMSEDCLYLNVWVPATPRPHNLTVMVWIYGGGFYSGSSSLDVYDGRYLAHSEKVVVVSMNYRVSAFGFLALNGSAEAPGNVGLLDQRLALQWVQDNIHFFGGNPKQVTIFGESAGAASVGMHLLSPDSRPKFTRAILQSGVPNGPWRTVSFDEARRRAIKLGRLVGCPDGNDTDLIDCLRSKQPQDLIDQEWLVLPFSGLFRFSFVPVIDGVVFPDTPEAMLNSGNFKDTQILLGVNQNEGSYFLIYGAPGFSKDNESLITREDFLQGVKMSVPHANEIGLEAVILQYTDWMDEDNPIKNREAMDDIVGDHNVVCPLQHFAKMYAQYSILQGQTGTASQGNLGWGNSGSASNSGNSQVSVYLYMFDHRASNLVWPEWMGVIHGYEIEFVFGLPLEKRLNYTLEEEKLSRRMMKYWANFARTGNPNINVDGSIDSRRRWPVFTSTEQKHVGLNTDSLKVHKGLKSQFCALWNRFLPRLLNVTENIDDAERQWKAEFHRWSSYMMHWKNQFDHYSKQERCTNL

[9] = biological target: Acetylcholinesterase (Electrophorus electricus) (UniProt O42275); assay: Reversible inhibition of electric eel AChE assessed as recovery of enzyme activity at IC50 using acetylcholine as substrate relative to control
[10] = Cytotoxicity against human SH-SY5Y cells assessed as cell viability at 25 uM measured after 24 hrs by MTT assay relative to control; type: cell-based; conditions: read-out: Activity
How it was run: (§3)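 SH-SY5Y cells, about 10,000/well, grown 24 h in DMEM/F-12 with 10% FBS, horse serum and 1% penicillin. Exposed to compound at 1, 5 or 25 μM for 24 h, serum-free, at 37 °C, 5% CO2. MTT added, 4 h at 37 °C, formazan dissolved in DMSO, OD read at 595 nm. Viability expressed relative to control.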

[11] = Cytotoxicity against human SH-SY5Y cells assessed as cell viability at 5 uM measured after 24 hrs by MTT assay relative to control; type: cell-based; conditions: read-out: Activity; how it was run: as §3
[12] = test system: SH-SY5Y; assay: Inhibition of ROS generation in human SH-SY5Y cells at 1 uM measured after 24 hrs by DCF-DA dye based fluorescence assay relative to control; type: functional; how it was run: as §2
[13] = test system: SH-SY5Y; assay: Inhibition of ROS generation in human SH-SY5Y cells at 25 uM measured after 24 hrs by DCF-DA dye based fluorescence assay relative to control; type: functional; how it was run: as §2
[14] = biological target: Acetylcholinesterase (Electrophorus electricus) (UniProt O42275); assay: Reversible inhibition of electric eel AChE assessed as recovery of enzyme activity at 0.1 times IC50 using acetylcholine as substrate relative to control
[15] = Metal chelating activity of the compound assessed as formation of Fe3+ complex at 50 uM by UV-vis spectrophotometric analysis
How it was run: (§4)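 Absorption spectra recorded by UV–vis spectrophotometry for compound alone (50 μM final) and with CuSO₄, FeSO₄ or FeCl₃ (50 μM final); chelation judged from spectral change.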

[16] = test system: SH-SY5Y; assay: Neuroprotective activity against 6-OHDA induced toxicity in human SH-SY5Y cells assessed as cell viability at 5 uM preincubated for 4 hrs followed by 6-OHDA addition and measured after 24 hrs by MTT assay (reference value: 48.52 %); type: functional; conditions: read-out: Activity
[17] = Cytotoxicity against human SH-SY5Y cells assessed as cell viability at 1 uM measured after 24 hrs by MTT assay relative to control; type: cell-based; conditions: read-out: Activity; how it was run: as §3
[18] = Metal chelating activity of the compound assessed as formation of Fe2+ complex at 50 uM by UV-vis spectrophotometric analysis; how it was run: as §4
[19] = Metal chelating activity of the compound assessed as formation of Cu2+ complex at 50 uM by UV-vis spectrophotometric analysis; how it was run: as §4
[20] = biological target: Acetylcholinesterase (Electrophorus electricus) (UniProt O42275); assay: Reversible inhibition of electric eel AChE assessed as recovery of enzyme activity at 100 times IC50 using acetylcholine as substrate relative to control
[21] = test system: SH-SY5Y; assay: Neuroprotective activity against 6-OHDA induced toxicity in human SH-SY5Y cells assessed as cell viability at 25 uM preincubated for 4 hrs followed by 6-OHDA addition and measured after 24 hrs by MTT assay (reference value: 48.52 %); type: functional; conditions: read-out: Activity
[22] = test system: SH-SY5Y; assay: Neuroprotective activity against 6-OHDA induced toxicity in human SH-SY5Y cells assessed as cell viability at 1 uM preincubated for 4 hrs followed by 6-OHDA addition and measured after 24 hrs by MTT assay (reference value: 48.52 %); type: functional; conditions: read-out: Activity
[23] = biological target: Acetylcholinesterase (Electrophorus electricus) (UniProt O42275); conditions: at 1 to 5 µM

Structure (SMILES) | IC50 [1] [µM] | IC50 ([2]; read-out: IC50) [µM] | IC50 [3] [µM] | Ratio IC50 [4] | inhibition at 50 µM [5] [%] | IC50 ([2]; bti-tn-5b1-4) | also measured
C#CCOc1ccc(-c2cc(-c3ccccc3OCC#C)nc(-c3ccccc3)n2)cc1 | 7.25 | 22 | 14.4 | 1.5 |  |  | 
C#CCOc1ccc(-c2cc(-c3cccc(OCC#C)c3)nc(C)n2)cc1 | 5.88 | 21.1 | 8.09 | 2.6 |  |  | 
C#CCOc1ccccc1-c1cc(-c2ccccc2OCC#C)nc(N)n1 | 5.19 |  | 11.1 | > 5 | < 50 | Not Active | 
C#CCOc1ccc(-c2cc(-c3ccc(OCC#C)c(OCC)c3)nc(C)n2)cc1 | 6.38 |  | 11 | > 5 | < 50 | Not Active | 
C#CCOc1cccc(-c2cc(-c3cccc(OCC#C)c3)nc(N)n2)c1 | 6.99 |  | 22.1 | > 3 | < 50 | Not Active | 
C#CCOc1ccc(-c2cc(-c3ccccc3OCC#C)nc(C)n2)cc1 | 2.56 | 23.2 | 18.1 | 1.3 |  |  | 
C#CCOc1ccc(-c2cc(-c3ccc(OCC#C)c(OC)c3)nc(N)n2)cc1 | 4.58 |  | 20 | > 3 | < 50 | Not Active | 
C#CCOc1ccc(-c2cc(-c3ccc(OCC#C)cc3)nc(N)n2)cc1 | 1.35 | 32.1 | 3.3 | 9.7 |  |  | inhibition at 5 µM [6]: 30%; logP [7]: 4.52; inhibition [8]: 10.2%; inhibition [9]: 42.4%; viability at 24 h, 25 µM [10]: 72.6%; viability at 24 h, 5 µM [11]: 73%; inhibition at 1 µM [12]: 89.8%; inhibition at 25 µM [13]: 25.9%; inhibition [14]: 66.5%; Activity [15]: inactive; viability at 5 µM [16]: 62.4%; viability at 24 h, 1 µM [17]: 79%; Activity [18]: inactive; Activity [19]: inactive; inhibition [20]: 3.4%; viability at 25 µM [21]: 53.6%; viability at 1 µM [22]: 66.6%
C#CCOc1ccc(-c2cc(-c3ccc(OCC#C)c(OC)c3)nc(-c3ccccc3)n2)cc1 | 6.99 | 24.9 | 15.7 | 1.6 |  |  | 
C#CCOc1ccc(-c2cc(-c3ccc(OCC#C)cc3)nc(C)n2)cc1 | 1.76 | 34.1 | 7.83 | 4.4 |  |  | 
C#CCOc1ccc(-c2cc(-c3ccc(OCC#C)c(OC)c3)nc(C)n2)cc1 | 5.92 | 25 | 21.1 | 1.2 |  |  | 
C#CCOc1ccc(-c2cc(-c3ccc(OCC#C)cc3)nc(-c3ccccc3)n2)cc1 | 7.53 | 25.6 | 12.3 | 2.1 |  |  | 
C#CCOc1ccc(-c2cc(-c3ccccc3OCC#C)nc(N)n2)cc1 | 1.81 | 28.6 | 22.1 | 1.3 |  |  | 
C#CCOc1ccc(-c2cc(-c3ccc(OCC#C)c(OCC)c3)nc(-c3ccccc3)n2)cc1 | 6.94 |  | 29 | > 2 | < 50 | Not Active | 
C#CCOc1cccc(-c2cc(-c3cccc(OCC#C)c3)nc(-c3ccccc3)n2)c1 | 6.73 |  | 23.4 | > 3 | < 50 | Not Active | 
C#CCOc1ccc(-c2cc(-c3cccc(OCC#C)c3)nc(-c3ccccc3)n2)cc1 | 4.39 | 25.8 | 17.7 | 1.5 |  |  | 
C#CCOc1ccc(-c2cc(-c3ccc(OCC#C)c(OCC)c3)nc(N)n2)cc1 | 7.05 |  | 14 | > 4 | < 50 | Not Active | 
C#CCOc1ccccc1-c1cc(-c2ccccc2OCC#C)nc(-c2ccccc2)n1 | 8.12 |  | 13.8 | > 4 | < 50 | Not Active | 
C#CCOc1ccc(-c2cc(-c3cccc(OCC#C)c3)nc(N)n2)cc1 | 1.74 | 24.1 | 1.49 | 16.1 |  |  | inhibition at 5 µM [6]: 47.2%; logP [7]: 4.51; inhibition [8]: 12.3%; inhibition [9]: 41.8%; viability at 24 h, 25 µM [10]: 69.2%; viability at 24 h, 5 µM [11]: 79.6%; inhibition [23]: Active; inhibition at 1 µM [12]: 68.3%; inhibition at 25 µM [13]: 41%; inhibition [14]: 82.8%; Activity [15]: inactive; viability at 5 µM [16]: 59.5%; viability at 24 h, 1 µM [17]: 87.3%; Activity [18]: inactive; Activity [19]: inactive; inhibition [20]: 7.35%; viability at 25 µM [21]: 52.3%; viability at 1 µM [22]: 60.5%
